Test results reported in PMC4196235 (mBio, 2014).
Converted amounts (≈) assume the structure as drawn.

What was measured:
[1] = system: hybrid bacterial ribosomes carrying the cytoplasmic A site; test: cell-free translation assay, cytosolic hybrid ribosomes; type: biochemical, Homo sapiens; details: firefly luciferase synthesis, mean ± SD, triplicate
Procedure, shortened: (§1)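 Hybrid 70S ribosomes purified from recombinant Mycobacterium smegmatis strains derived from a ΔrrnB single-rRNA-operon strain. Reactions contained 0.25 µM ribosomes, 4 µg firefly luciferase mRNA, 40% (vol/vol) M. smegmatis S100 extract, 200 µM amino acids and 0.4 mg/ml tRNAs, with S30 premix as energy source. Serially diluted test compound added; 37°C for 35 min, stopped on ice. Luciferase luminescence read; IC50 from dose-response curves; mean ± SD, triplicate.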

[2] = system: hybrid bacterial ribosomes carrying the mitochondrial mutant A1555G deafness A site; test: cell-free translation assay, mitochondrial deafness hybrid ribosomes; type: biochemical, Homo sapiens; details: firefly luciferase synthesis, mean ± SD, triplicate
Procedure, shortened: as §1

[3] = system: hybrid bacterial ribosomes carrying the mitochondrial A site; test: cell-free translation assay, mitochondrial hybrid ribosomes; type: biochemical, Homo sapiens; details: firefly luciferase synthesis, mean ± SD, triplicate
Procedure, shortened: as §1

[4] = system: rabbit reticulocyte ribosomes; test: in vitro translation in rabbit reticulocyte lysate; type: biochemical; details: firefly luciferase synthesis, mean ± SD, triplicate
Procedure, shortened: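 Cell-free translation in rabbit reticulocyte lysate with firefly luciferase mRNA and serially diluted test compound. Incubated 37°C for 35 min, stopped on ice, then luciferase luminescence measured. IC50 is the concentration halving functional luciferase synthesis, taken from dose-response curves; mean ± SD, triplicate.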

outer hair cells = test: quantification of outer hair cell loss in cochlear surface preparations; type: in vivo; details: guinea pig, 140 mg/kg, 14 days
Procedure, shortened: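 Guinea pigs dosed subcutaneously once daily for 14 days. After the final ABR (3 weeks post-treatment), cochleae were split into apical, middle and basal segments. Segments were permeabilized in 3% Triton X-100 for 30 min at RT, washed in PBS and stained with rhodamine phalloidin (1:100) for 1 h at RT. Consecutive 0.19-mm fields from the apex were scored blind for missing outer hair cells against a normative database.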

[5] = general toxicity in the guinea pig chronic ototoxicity study; type: in vivo
Procedure, shortened: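 Male Hartley guinea pigs, about 200 g initially, acclimated 1 week. […] Animals were followed for death and body weight through the study, which included ABR testing before treatment and 3 weeks after treatment ended.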

[6] = system: cytosolic hybrid ribosomes; test: ribosomal damage index, cytosolic hybrid; type: biochemical, Homo sapiens; details: 1/IC50 × misreading at IC50/misreading in the absence of the drug × 100
Procedure, shortened: (§2)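 Misreading gain-of-function assay: firefly luciferase mRNA with His245 CAC replaced by near-cognate Arg245 CGC, alongside wild-type firefly mRNA, translated in vitro with renilla luciferase mRNA as internal control. Misreading is the mutant firefly/renilla ratio relative to the wild-type firefly/renilla ratio.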

[7] = system: Escherichia coli isolates; test: MIC by broth microdilution, clinical isolates; type: cell-based
Procedure, shortened: (§3)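 Clinical isolates from a university diagnostic microbiology department. MIC determined by broth microdilution in microtiter plates, incubated overnight.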

[8] = system: recombinant bacterial ribosomes with point mutation A1408G in the A site; test: cell-free ribosomal translation assay, A1408G mutant; type: biochemical, Mycobacterium smegmatis
Procedure, shortened: (§4)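 Purified 70S hybrid ribosomes, wild-type or carrying the single A-site point mutation, came from M. smegmatis strains with a single rRNA operon. Each was translated with firefly luciferase mRNA, 40% (vol/vol) M. smegmatis S100 extract, amino acids, 0.4 mg/ml tRNAs and S30 premix energy, plus serially diluted test compound, for 35 min at 37°C. Luciferase luminescence gave IC50s (triplicate means ± SD), expressed as mutant/wild-type IC50 ratio.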

S. aureus MRSA AG041 = test: neutropenic murine model of Staphylococcus aureus septicemia; type: in vivo; details: at the highest dose tested; subcutaneous (Fig. 2C and F)
[9] = system: mitochondrial A1555G mutant hybrid ribosomes; test: ribosomal damage index, mitochondrial A1555G mutant hybrid; type: biochemical, Homo sapiens; details: 1/IC50 × misreading at IC50/misreading in the absence of the drug × 100
Procedure, shortened: as §2

[10] = system: Staphylococcus aureus (MRSA) isolates; test: MIC by broth microdilution, clinical isolates; type: cell-based
Procedure, shortened: as §3

[11] = system: mitochondrial hybrid ribosomes; test: ribosomal damage index; type: biochemical, Homo sapiens; details: 1/IC50 × misreading at IC50/misreading in the absence of the drug × 100
Procedure, shortened: as §2

[12] = system: rabbit reticulocyte ribosomes; test: ribosomal damage index, native cytosolic eukaryotic ribosomes; type: biochemical; details: 1/IC50 × misreading at IC50/misreading in the absence of the drug × 100
Procedure, shortened: as §2

[13] = system: recombinant bacterial ribosomes with point mutation G1491C in the A site; test: cell-free ribosomal translation assay, G1491C mutant; type: biochemical, Mycobacterium smegmatis
Procedure, shortened: as §4

## NCC1OC(OC2C(CO)OC(OC3C(O)C(N)CC(N)C3OC3OC(CO)C(OCCCc4ccccc4)C(O)C3N)C2O)C(N)C(O)C1O (stereo not shown) [4′-O-(3-Phenylpropyl) paromomycin]
[1]
  IC50 with eukaryotic A sites in the ribosome: Cytosolic wild-type: 268.57 ± 54.97 mg/L
[2]
  IC50 with eukaryotic A sites in the ribosome: Mitochondrial mutant A1555G: 105.68 ± 39.23 mg/L
[3]
  IC50 with eukaryotic A sites in the ribosome: Mitochondrial wild-type: 49.85 ± 15.39 mg/L

## NC[C@@H]1O[C@H](O[C@H]2[C@@H](O)[C@H](O[C@@H]3[C@@H](O)[C@H](N)C[C@H](N)[C@H]3O[C@H]3O[C@H](CO)C[C@H](O)[C@H]3N)O[C@@H]2CO)[C@H](N)[C@@H](O)[C@@H]1O [4′ Deoxy paromomycin]
[1]
  IC50 with eukaryotic A sites in the ribosome: Cytosolic wild-type: 28.4 ± 13.8 mg/L
[2]
  IC50 with eukaryotic A sites in the ribosome: Mitochondrial mutant A1555G: 24.2 ± 10.5 mg/L
[4]
  IC50 with eukaryotic A sites in the ribosome: Rabbit reticulocytes: 17.3 ± 4.2 mg/L
[3]
  IC50 with eukaryotic A sites in the ribosome: Mitochondrial wild-type: 74.1 ± 12.4 mg/L

## CNC(C)C1CCC(N)C(OC2C(N)CC(N)C(OC3OCC(C)(O)C(NC)C3O)C2O)O1 (stereo not shown) [Gentamicin]
Outer hair cells
  loss of outer hair cells in cochleae: steep rise of hair cell loss from the middle cochlea to complete loss at the base
Outer hair cells; listed as gentamicin
  loss of outer hair cells in cochleae: extensive loss of outer hair cells
[5]; doses below 160 mg/kg
  signs of general toxicity: significant weight loss
[5]; doses exceeding 160 mg/kg
  signs of general toxicity: death

## NC[C@@H]1O[C@H](O[C@H]2[C@@H](O)[C@H](O[C@@H]3[C@@H](O)[C@H](N)C[C@H](N)[C@H]3O[C@H]3O[C@@H]4CO[C@@H](CCc5ccccc5)O[C@H]4[C@H](O)[C@H]3N)O[C@@H]2CO)[C@H](N)[C@@H](O)[C@@H]1O [4′,6′-O-(3-Phenylpropylidene) paromomycin]
[1]
  IC50 with eukaryotic A sites in the ribosome: Cytosolic wild-type: 150.5 ± 28.0 mg/L
[2]
  IC50 with eukaryotic A sites in the ribosome: Mitochondrial mutant A1555G: 126.9 ± 54.4 mg/L
[3]
  IC50 with eukaryotic A sites in the ribosome: Mitochondrial wild-type: 305.7 ± 74.1 mg/L

## NC[C@@H]1O[C@H](O[C@H]2[C@@H](O)[C@H](O[C@@H]3[C@@H](O)[C@H](N)C[C@H](N)[C@H]3O[C@H]3O[C@H](CO)[C@@H](O)[C@H](O)[C@H]3N)O[C@@H]2CO)[C@H](N)[C@@H](O)[C@@H]1O [Paromomycin]
[6]
  Ribosomal damage index: Cytosolic wild-type: 40.0
[1]
  IC50 with eukaryotic A sites in the ribosome: Cytosolic wild-type: 9.89 ± 2.73 mg/L
[7]; E. coli clinical isolate AG 001
  MIC: 16 to 32 µg/mL (≈ 26 to 52 µM)
[7]; E. coli clinical isolate AG 002
  MIC: 8 to 16 µg/mL (≈ 13 to 26 µM)
[7]; E. coli clinical isolate AG 003
  MIC: 8 to 16 µg/mL (≈ 13 to 26 µM)
[7]; E. coli clinical isolate AG 055
  MIC: 8 to 16 µg/mL (≈ 13 to 26 µM)
[2]
  IC50 with eukaryotic A sites in the ribosome: Mitochondrial mutant A1555G: 5.77 ± 2.32 mg/L
[8]
  ratio of the IC50 for the G1408 mutant ribosomes to the IC50 for the wild-type ribosomes: 13
[4]
  IC50 with eukaryotic A sites in the ribosome: Rabbit reticulocytes: 9.55 ± 4.94 mg/L
S. aureus MRSA AG041
  bacterial burden in the kidney: below detectable limits
[9]
  Ribosomal damage index: Mitochondrial mutant A1555G: 125.0
[10]; S. aureus (MRSA) clinical isolate AG 038
  MIC: 4 µg/mL (≈ 6.5 µM)
[10]; S. aureus (MRSA) clinical isolate AG 039
  MIC: > 256 µg/mL
[10]; S. aureus (MRSA) clinical isolate AG 042
  MIC: > 256 µg/mL
[10]; S. aureus (MRSA) clinical isolate AG 044
  MIC: 4 to 8 µg/mL (≈ 6.5 to 13 µM)
[10]; S. aureus (MRSA) clinical isolate AG 045
  MIC: 4 µg/mL (≈ 6.5 µM)
[11]
  Ribosomal damage index: Mitochondrial wild-type: 5.0
[3]
  IC50 with eukaryotic A sites in the ribosome: Mitochondrial wild-type: 50.66 ± 13.33 mg/L
[12]
  Ribosomal damage index: Rabbit ribosomes: 120.0
[13]
  ratio of the IC50 for the C1491 mutant ribosomes to the IC50 for the wild-type ribosomes: 520
